697 NFkB inh: inhibitors of the PMA/ionomycin-induced NF-kB reporter in 697 B cells | 697 B-cell NF-kB luciferase reporter, 16 h | inhibition, % at 4 µM | 330,000 compounds, 0.33% hits | AID 435022; in the data active = inhibition above about 35%
CHOP inh: inhibitors of CHOP induction in ER stress response | CHO-K1 CHOP-promoter luciferase, tunicamycin-induced, 15-18 h | inhibition, % at 10 µM | 220,000 compounds, 3.8% hits | AID 2732;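 active = compounds that reduced the stress-induced luciferase reporter signal by more than about 70% of percent inhibition, limit read from the data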;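 also: 0% = tunicamycin plus vehicle and 100% = wells without tunicamycin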
XBP1 UPR activ: activators of adaptive arm of unfolded protein response (XBP1) | CHO-XBP1 luciferase reporter, IRE1-XBP1 UPR activation, luminescence; percent of tunicamycin response, DMSO as zero | 330,000 compounds, 0.33% hits | AID 463104 | activation, % at 20 µM;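 active = versus positive control, 20 µM dose yields 30% or more activation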;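 also: 100% = tunicamycin at 10 µg/mL and 0% = DMSO only wells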
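Assay system: IRE1-XBP1 luciferase reporter CHO line. Input: 1000 cells/well. Buffer or medium: F12 with 10% serum. Doses: 20 µM, 1% DMSO. Times: overnight seeding at 37 °C, 6 h compound treatment at 37 °C. Technique: Steady-Glo luciferase glow luminescence, 10 min after reagent addition.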
Jurkat NFkB inh: lowers PMA/ionomycin-induced NF-kB signal in Jurkat cells; 330,000 compounds, 0.53% hits; PMA/ionomycin-induced NF-kB luciferase reporter, luminescence; inhibition, % at 4 µM; AID 435003; in the data active = inhibition above about 50%
CHOP UPR activ: apoptotic UPR (CHOP) activation | 330,000 compounds, 0.34% hits | activation, % at 10 µM | CHO-CHOP luciferase reporter, luminescence; percent of tunicamycin response over DMSO baseline;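 active = at 10 µM dose, activation of 40% or more, normalized to positive control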;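 also: 100% = tunicamycin at 10 µg/mL and 0% = DMSO alone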
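Evaluation: % reporter activation, DMSO baseline versus tunicamycin full activation; System: CHO-CHOP luciferase reporter cell line; Input: 500 cells/well; Incubation: 6 h compound treatment, 37 °C; Measured by: Steady-Glo luciferase luminescence; Dosing: one dose, 10 µM in 0.5% DMSO; Buffer or medium: F12 medium, 10% FBS; Benchmarks: positive tunicamycin 10 µg/mL, negative DMSO alone.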
An asterisk follows results filed as active; x = not tested or not shown. Many of the other results were omitted from the sample, so hits are more common in it than they were.

SMILES	697 NFkB inh	CHOP inh	XBP1 UPR activ	Jurkat NFkB inh	CHOP UPR activ
CCn1cc(Br)c(-c2nc3ccccc3c(=O)n2N)n1	-28	90*	1	-37	2
COCCOc1cc(Nc2nnc(C(F)(F)F)s2)c(Cl)cc1Cl	-21	77*	0	-1	2
Cc1cc2occ(CC(=O)Nc3nnc(C4CC4)s3)c2cc1C	-10	90*	2	-3	1
CCOC(=O)Cn1nc(-c2ccccc2)c2cnc3ccc(C)cc3c21	-15	73*	1	-1	3
N#Cc1c(SCC(=O)O)nc(-c2ccccc2)c2c1CCCC2	4	47	2	-5	-2
CN(C(=O)COC(=O)c1nc(Cl)c(Cl)c(Cl)c1Cl)C1CCS(=O)(=O)C1 (stereo not given)	x	56	x	x	x
O=C(COC(=O)c1ccccc1)Nc1ncc([N+](=O)[O-])s1	-27	x	4	-6	1
CC1=C(C#N)c2nc(N)c(C#N)c(C)c2/C1=C\c1ccc(C)cc1	-2	98*	-6	-3	-11
COc1ccc(C(=O)Nc2ccc(Oc3ncnc4sc(-c5ccccc5)cc34)cc2)cc1OC	-9	59	7	-32	0
CCc1ccc2c(c1)C(c1ccc([N+](=O)[O-])cc1)=NNC(c1ccc(Br)cc1)=N2	2	84*	0	17	15
COc1ccccc1N1CCN(C(=O)c2cn(Cc3ccccc3)nc2-c2cccnc2)CC1	-17	x	-1	-5	-2
Cc1nnc(NC(=O)CSc2nc3c(c(=O)n2CCc2ccccc2)SC(C)C3)s1 (stereo not given)	1	93*	8	5	-1
Cc1cc(Br)c(OCc2ccc(C(=O)N/N=C3\CC(=O)CC(C)(C)C3)cc2)c(Br)c1	4	91*	-2	6	2
CC(C)c1nc(N2CCN(C(=O)c3ccccc3)CC2)c(C#N)c2c1COC(C)(C)C2	-41	91*	0	-8	4
N#C/C(=C\c1ccc(O)c(O)c1)C(=O)NCCCc1ccccc1	-46	-3	5	6	151*
O=C(Nc1ccccc1)c1nn(-c2ccccc2)c(=O)cc1C(F)(F)F	9	73*	0	2	-1
CCOc1ccc(Oc2cc(NC(=O)c3ccco3)cc([N+](=O)[O-])c2)cc1	x	87*	x	x	x
OC(CN1CCN(c2ccccn2)CC1)Cn1c2ccccc2c2ccccc21 (stereo not given)	-24	72*	-3	-20	1
O=C(CCSc1ccccc1)NC1CCCCCC1	26	12	-1	-79	6
O/N=C(\c1ccc(Cl)cc1)c1cc2ccccc2o1	-22	85*	1	6	1
Cc1ccc(NS(=O)(=O)c2cccc(C(=O)O)c2)cc1S(=O)(=O)N1CCOCC1	15	6	-1	0	-2
O=C(N/N=C\c1ccc(-c2ccc([N+](=O)[O-])cc2)o1)C1COc2ccccc2O1 (stereo not given)	-25	81*	1	-17	0
CCNC(=S)N/N=C/c1cn(Cc2ccccc2F)c2ccccc12	18	77*	3	-3	1
Cc1ccc(C)c(N2CCN(C(=O)c3cc4sccc4n3C)CC2)c1	-4	4	-2	6	1
O=[N+]([O-])c1ccccc1Nc1c2ccccc2nc2ccccc12	-38	93*	1	28	-1
SMILES	697 NFkB inh	CHOP inh	XBP1 UPR activ	Jurkat NFkB inh	CHOP UPR activ
Cc1ccc(C(=O)OC2CCS(=O)(=O)c3sccc32)cc1 (stereo not given)	-17	77*	0	12	-1
CCc1ccc(C2CC(c3ccco3)=NN2S(C)(=O)=O)cc1 (stereo not given)	-216	73*	-7	-118	-2
CC(NC(=O)Cc1cccs1)C(c1cccs1)N1CCOCC1 (stereo not given)	-7	5	-2	19	2
Cc1ccc(-c2nc3ccccc3o2)cc1NC(=O)c1ccc2c(c1)OCO2	-112	87*	-1	-130	3
Cn1nnc2cc(C(=O)N3CCN(c4ccccn4)CC3)ccc21	11	x	-4	-10	-3
Brc1csc(C=Nc2ccc3c(c2)OCCOCCOCCOCCO3)c1	-3	-18	-1	-5	0
CCOC(=O)C1C(=O)NC(c2ccccc2)=NC1c1ccc(Br)cc1 (stereo not given)	-8	-9	0	-3	2
COc1ccc(Oc2nc3ccccc3nc2C(F)(F)F)cc1	11	70*	-1	2	1
C(=N\Nc1nncc2ccccc12)/c1ccccc1	-71	32	1	-51	3
Cc1cc(NC(=O)CN2C(=O)NC3(CCCCCC3)C2=O)ccc1Br	-30	x	3	8	-1
CC(C)(c1ccccc1)c1ccc(OCCn2cnc3ccccc3c2=O)cc1	-11	77*	0	2	2
CC(C)C(NC(=O)c1ccccc1NC(=O)c1ccccc1)C(=O)NNC(=O)c1ccncc1 (stereo not given)	0	x	-2	6	0
O=C(CSc1cccc(C(F)(F)F)c1)Nc1ccc(Cl)cc1Cl	4	83*	0	-6	-1
O=c1cc(-c2ccccc2Cl)oc2cccc(O)c12	3	14	8	-19	3
Cc1cc(C)cc(N(CC(=O)N2CCN(c3ccccc3)CC2)S(=O)(=O)c2c(C)noc2C)c1	3	76*	-2	4	2
CCOC(=O)CN(c1ccccc1C)S(=O)(=O)c1ccc(Cl)cc1	-6	x	-5	2	0
Cc1ccccc1OCC(O)CN(Cc1ccccc1O)C1CCCCC1 (stereo not given)	8	88*	-4	2	1
CCN(CC(=O)NCc1ccc(F)cc1)C(=O)/C=C/c1ccc(OC)cc1	-3	x	2	-2	0
COc1cccc(-c2nc(Oc3cccc(C)c3C)c3ccccc3n2)c1O	20	82*	19	4	20
Clc1ccc(/C=N/Nc2nnc(Cl)c3ccccc23)cc1	-79	49	6	-78	5
O=C(N/N=C/c1c[nH]c2ccccc12)c1[nH]c2ccc(Br)cc2c1-c1ccccc1	x	92*	x	x	x
O=C(N/N=C/c1cc(Cl)cc([N+](=O)[O-])c1O)c1cccc(S(=O)(=O)N2CCOCC2)c1	0	x	-4	14	1
C/C(=N/NC(=O)CNC(=O)COc1ccccc1)c1ccco1	3	-21	1	0	-2
N#C/C(=C\Nc1ccc2c(c1)OCCO2)c1nc(-c2ccccc2)cs1	-12	-17	6	-2	0
COc1ccc(NC(=O)CCNS(=O)(=O)c2cccc3nonc23)cc1	7	x	-4	15	1
COc1cccc(N2CCN(CC(=O)N3CCN(S(=O)(=O)c4ccc(Cl)cc4)CC3)CC2)c1	9	x	-2	15	-1
O=C(NCCN1CCOCC1)c1cc(Sc2ccccc2Cl)nc2ccccc12	14	3	0	-6	2
O=C(COC(=O)CNC(=O)c1ccc(Cl)cc1Cl)NC1CCCCCCC1	-36	x	3	-15	0

Compound activity: PubChem, several laboratories
